Values belong to the molecule of their own block, whether it stands above or below them. The source made the active and inactive calls. No cut-off for these calls is given here.
Key:
[1] = Dissociation constant, pKa of the compound; type: physicochemical
HeLa = assay: Growth inhibition of HeLa cells; type: functional, cell-based; details: Homo sapiens
K562 = assay: Growth inhibition of K562 cells; type: functional, cell-based; details: Homo sapiens
Gallus gallus = species on record: Gallus gallus; assay: Acute toxicity in chick embryo after 72 to 96 hrs by hen's fertile egg screening test; type: organism-based; details: chicken, in vivo
In short: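 Fifteen-day-old fertile hen's egg embryos received compound through the air cell. Deaths were scored 72-96 h after treatment, and an LD50 was derived in mg/kg.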

Steryl-sulfatase = biological target: T1, Steryl-sulfatase (Homo sapiens, UniProt P08842); assay: (§1) Inhibition of Estrone sulfatase in human placental microsome; design: species or system Placenta
T1 sequence (P08842 whole entry): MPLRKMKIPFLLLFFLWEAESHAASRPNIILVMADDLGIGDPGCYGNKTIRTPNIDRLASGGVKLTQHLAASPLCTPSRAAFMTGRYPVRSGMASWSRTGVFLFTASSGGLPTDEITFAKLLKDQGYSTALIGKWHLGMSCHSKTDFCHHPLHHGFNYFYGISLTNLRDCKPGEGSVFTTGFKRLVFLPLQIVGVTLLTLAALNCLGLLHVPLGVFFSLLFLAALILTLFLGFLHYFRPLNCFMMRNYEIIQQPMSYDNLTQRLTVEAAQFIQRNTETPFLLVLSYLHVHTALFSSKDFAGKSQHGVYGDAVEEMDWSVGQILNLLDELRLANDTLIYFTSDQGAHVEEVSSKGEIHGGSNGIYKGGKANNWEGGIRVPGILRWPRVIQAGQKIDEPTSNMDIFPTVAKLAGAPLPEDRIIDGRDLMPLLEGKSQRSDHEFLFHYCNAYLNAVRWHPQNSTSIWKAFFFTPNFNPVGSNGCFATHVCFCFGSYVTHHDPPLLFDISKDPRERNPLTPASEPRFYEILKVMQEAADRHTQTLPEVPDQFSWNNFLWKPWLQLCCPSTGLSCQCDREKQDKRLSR

[2] = biological target: T2, Steryl-sulfatase (Homo sapiens) (UniProt P08842); assay: as §1; details: Placenta
T2 sequence (whole entry): T1 sequence (P08842 whole entry)

[3] = biological target: Estrone sulfatase (Homo sapiens); assay: Activity of Estrone sulfatase in human placental microsome; details: Placenta

Molecule: Oc1cccc(/C=N/NC(=S)NC2CCCCC2)c1
pKa [1]: 10.2

Molecule: O=C(O)c1cc(/C=N/NC(=S)NC2CCCCC2)ccc1O
IC50 (HeLa): > 50 µg/mL
IC50 (K562): > 50 µg/mL
Activity (Gallus gallus): > 50 mg/kg
pKa [1]: 4.2

Molecule: COc1c(C)ccc(/C=N/NC(=S)NC2CCCCC2)c1C(=O)O
IC50 (Steryl-sulfatase): > 100 µM

Molecule: S=C(N/N=C/c1cccc(-c2nnn[nH]2)c1)NC1CCCCC1
pKa [1]: 5.2

Molecule: O=C(O)c1cccc(/C=N/NC(=S)NC2CCCCC2)c1O
IC50 (HeLa): > 50 µg/mL
IC50 (K562): > 50 µg/mL
Activity (Gallus gallus): > 50 mg/kg
pKa [1]: 3.8

Molecule: COc1c2c(c(O)c3c1C(=O)c1c(cc(O)c(C)c1O)C3=O)-c1c(cc(/C=N/NC(=S)NC3CCCCC3)c(C(=O)O)c1O)CC2 [MHL CYCLOHEXYLTHIOSEMICARBAZONE]
IC50 (HeLa): > 50 µg/mL
IC50 (K562): > 50 µg/mL
Activity (Gallus gallus): > 50 mg/kg

Molecule: O=C(N/N=C/c1cccc(C(=O)O)c1)NC1CCCCC1
IC50 (Steryl-sulfatase): > 100 µM

Molecule: COc1ccc(/C=N/NC(=S)NC2CCCCC2)c(C(=O)O)c1OC
IC50 (Steryl-sulfatase): > 100 µM

Molecule: O=C(O)c1ccc(O)c(/C=N/NC(=S)NC2CCCCC2)c1
IC50 (HeLa): > 50 µg/mL
IC50 (K562): > 50 µg/mL
Activity (Gallus gallus): > 100 mg/kg
pKa [1]: 5.8

B1: Steryl-sulfatase (Homo sapiens), P08842 (protein)
chain: T1 sequence (P08842 whole entry)
Km [3]: 27 µM

Next, values leading:

IC50 (Steryl-sulfatase): > 100 µM
Molecule: COc1cccc(/C=N/NC(=S)NC2CCCCC2)c1C(=O)O

pKa [1]: 5.4
Molecule: O=C(O)c1cccc(/C=N/NC(=S)NC2CCCCC2)c1

pKa [1]: 9.8
Molecule: Oc1ccccc1/C=N/NC(=S)NC1CCCCC1

IC50 (Steryl-sulfatase): > 100 µM
Molecule: O=C(O)c1ccccc1/C=N/NC(=S)Nc1ccccc1

pKa [1]: 4.3
Molecule: Cc1ccc(/C=N/NC(=S)NC2CCCCC2)c(C(=O)O)c1O

Activity [2]: inactive
Molecule: CCCCNC(=S)N/N=C/c1ccccc1C(=O)O

IC50 (Steryl-sulfatase): 12 µM
Molecule: CCCCCCNC(=S)N/N=C/c1cccc(C(=O)O)c1

IC50 (Steryl-sulfatase): > 100 µM
pKa [1]: 7.7
Molecule: OB(O)c1ccccc1/C=N/NC(=S)NC1CCCCC1

IC50 (Steryl-sulfatase): > 100 µM
Molecule: C/C(=N\NC(=S)NC1CCCCC1)c1ccccc1C(=O)O

IC50 (Steryl-sulfatase): 58 µM
Molecule: CCCCNC(=S)N/N=C/c1cccc(C(=O)O)c1

Activity [2]: inactive
Molecule: CCCCCCNC(=S)N/N=C/c1ccccc1C(=O)O

IC50 (Steryl-sulfatase): > 100 µM
Molecule: O=C(O)c1ccccc1/C=N/NC(=S)NC1CC1

pKa [1]: 6.4
Molecule: O=C(O)c1ccccc1/C=N/NC(=S)NC1CCCCC1
